What is called IC50 is the concentration that gives 50% inhibition. Read a low IC50 as greater potency in that assay.

The results in this text go back to ChEMBL document CHEMBL1157006, “Cellular localization and allele-selective inhibition of mutant huntingtin protein by peptide nucleic acid oligomers containing the fluorescent nucleobase [bis-o-(aminoethoxy)phenyl]pyrrolocytosine” (Bioorg Med Chem Lett, 2009).

Assay [1] can be described thus: Inhibition of huntingtin […] expression in human GM04281 cells with 17 CAG repeats within wild type allele by Western blotting. The assay is classed as functional, cell-based. As to conditions: in the assay text read “69 CAG repeats within mutant allele” for “17 CAG repeats within wild type allele”. In short, it runs like this:
(§1)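 Patient-derived GM04281 fibroblasts carrying both wild-type and mutant HTT alleles were exposed to PNA-peptide conjugates, at 1 µM or across a concentration series. Mutant and wild-type HTT protein were measured separately by western blot and expressed relative to untreated cells. Experiments were run in triplicate.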
For orientation: In western blotting, separated proteins are transferred to a membrane and probed.

Assay [2] is described as follows: Inhibition of huntingtin […] expression in human GM04281 cells with 69 CAG repeats within mutant allele by Western blotting. The assay is classed as functional, cell-based. As to conditions: in the assay text read “17 CAG repeats within wild type allele” for “69 CAG repeats within mutant allele”. The method in brief: as §1
A short description of assay [3]: Ratio of IC50 for huntingtin […] expression in human GM04281 cells with 17 CAG repeats within wild type allele to huntingtin […] expression in human GM04281 cells with 69 CAG repeats within mutant allele. Format: functional.
Assay [4] is described as follows: Inhibition of huntingtin […] expression in human GM04281 cells with 69 CAG repeats within mutant allele at 0.2 to 2 uM by Western blotting. Format: functional. The method in brief: as §1
Assay [5] in a line: Inhibition of huntingtin […] expression in human GM04281 cells with 17 CAG repeats within wild type allele at >1 uM by Western blotting. Format: functional. As to conditions: in the assay text read “69 CAG repeats within mutant allele” for “17 CAG repeats within wild type allele”. The method in brief: as §1

Consider `Cc1cn(CC(=O)N(CCNC(=O)CN(CCNC(=O)CN(CCNC(=O)CN(CCNC(=O)CN(CCNC(=O)CN(CCNC(=O)CN(CCNC(=O)CN(CCNC(=O)CN(CCNC(=O)CN(CCNC(=O)CN(CCNC(=O)CN(CCN)C(=O)Cn2cnc3c(=O)[nH]c(N)nc32)C(=O)Cn2ccc(N)nc2=O)C(=O)Cn2cc(C)c(=O)[nH]c2=O)C(=O)Cn2cnc3c(=O)[nH]c(N)nc32)C(=O)Cn2ccc(N)nc2=O)C(=O)Cn2cc(C)c(=O)[nH]c2=O)C(=O)Cn2cnc3c(=O)[nH]c(N)nc32)C(=O)Cn2ccc(N)nc2=O)C(=O)Cn2cc(C)c(=O)[nH]c2=O)C(=O)Cn2cnc3c(=O)[nH]c(N)nc32)C(=O)Cn2ccc(N)nc2=O)CC(=O)NCCN(CC(N)=O)C(=O)Cn2cnc3c(=O)[nH]c(N)nc32)c(=O)[nH]c1=O`, for which the IC50 was 470 nM in assay [1] and over 2000 nM in assay [2]. Also, the “Ratio IC50” value in assay [3] is over 4.

Take `Cc1cn(CC(=O)N(CCNC(=O)CN(CCNC(=O)CN(CCNC(=O)CN(CCNC(=O)CN(CCNC(=O)CN(CCNC(=O)CN(CCNC(=O)CN(CCNC(=O)CN(CCNC(=O)CN(CCNC(=O)CN(CCNC(=O)CN(CCN)C(=O)Cn2cnc3c(=O)[nH]c(N)nc32)C(=O)Cn2cc3cc(-c4c(OCCN)cccc4OCCN)[nH]c3nc2=O)C(=O)Cn2cc(C)c(=O)[nH]c2=O)C(=O)Cn2cnc3c(=O)[nH]c(N)nc32)C(=O)Cn2cc3cc(-c4c(OCCN)cccc4OCCN)[nH]c3nc2=O)C(=O)Cn2cc(C)c(=O)[nH]c2=O)C(=O)Cn2cnc3c(=O)[nH]c(N)nc32)C(=O)Cn2cc3cc(-c4c(OCCN)cccc4OCCN)[nH]c3nc2=O)C(=O)Cn2cc(C)c(=O)[nH]c2=O)C(=O)Cn2cnc3c(=O)[nH]c(N)nc32)C(=O)Cn2ccc(N)nc2=O)CC(=O)NCCN(CC(N)=O)C(=O)Cn2cnc3c(=O)[nH]c(N)nc32)c(=O)[nH]c1=O`: the “inhibition (INH)” value in assay [4] is under 50%; in assay [5] it was over 50%. Also, the IC50 is 970 nM in assay [1] and over 4000 nM in assay [2].

Take `Cc1cn(CC(=O)N(CCNC(=O)CN(CCNC(=O)CN(CCNC(=O)CN(CCNC(=O)CN(CCNC(=O)CN(CCNC(=O)CN(CCNC(=O)CN(CCNC(=O)CN(CCNC(=O)CN(CCNC(=O)CN(CCNC(=O)CN(CCN)C(=O)Cn2cnc3c(=O)[nH]c(N)nc32)C(=O)Cn2cc3cc(-c4c(OCCN)cccc4OCCN)[nH]c3nc2=O)C(=O)Cn2cc(C)c(=O)[nH]c2=O)C(=O)Cn2cnc3c(=O)[nH]c(N)nc32)C(=O)Cn2cc3cc(-c4c(OCCN)cccc4OCCN)[nH]c3nc2=O)C(=O)Cn2cc(C)c(=O)[nH]c2=O)C(=O)Cn2cnc3c(=O)[nH]c(N)nc32)C(=O)Cn2cc3cc(-c4c(OCCN)cccc4OCCN)[nH]c3nc2=O)C(=O)Cn2cc(C)c(=O)[nH]c2=O)C(=O)Cn2cnc3c(=O)[nH]c(N)nc32)C(=O)Cn2cc3cc(-c4c(OCCN)cccc4OCCN)[nH]c3nc2=O)CC(=O)NCCN(CC(N)=O)C(=O)Cn2cnc3c(=O)[nH]c(N)nc32)c(=O)[nH]c1=O`: the IC50 in assay [1] was 2600 nM; in assay [2], over 4000 nM.

For `Cc1cn(CC(=O)N(CCNC(=O)CN(CCNC(=O)CN(CCNC(=O)CN(CCNC(=O)CN(CCNC(=O)CN(CCNC(=O)CN(CCNC(=O)CN(CCNC(=O)CN(CCNC(=O)CN(CCNC(=O)CN(CCNC(=O)CN(CCN)C(=O)Cn2cnc3c(=O)[nH]c(N)nc32)C(=O)Cn2cc3cc(-c4c(OCCN)cccc4OCCN)[nH]c3nc2=O)C(=O)Cn2cc(C)c(=O)[nH]c2=O)C(=O)Cn2cnc3c(=O)[nH]c(N)nc32)C(=O)Cn2ccc(N)nc2=O)C(=O)Cn2cc(C)c(=O)[nH]c2=O)C(=O)Cn2cnc3c(=O)[nH]c(N)nc32)C(=O)Cn2cc3cc(-c4c(OCCN)cccc4OCCN)[nH]c3nc2=O)C(=O)Cn2cc(C)c(=O)[nH]c2=O)C(=O)Cn2cnc3c(=O)[nH]c(N)nc32)C(=O)Cn2ccc(N)nc2=O)CC(=O)NCCN(CC(N)=O)C(=O)Cn2cnc3c(=O)[nH]c(N)nc32)c(=O)[nH]c1=O`, the IC50 in assay [1] is 580 nM; in assay [2] it was 1300 nM.

On to `Cc1cn(CC(=O)N(CCNC(=O)CN(CCNC(=O)CN(CCNC(=O)CN(CCNC(=O)CN(CCNC(=O)CN(CCNC(=O)CN(CCNC(=O)CN(CCNC(=O)CN(CCNC(=O)CN(CCNC(=O)CN(CCNC(=O)CN(CCN)C(=O)Cn2cnc3c(=O)[nH]c(N)nc32)C(=O)Cn2ccc(N)nc2=O)C(=O)Cn2cc(C)c(=O)[nH]c2=O)C(=O)Cn2cnc3c(=O)[nH]c(N)nc32)C(=O)Cn2ccc(N)nc2=O)C(=O)Cn2cc(C)c(=O)[nH]c2=O)C(=O)Cn2cnc3c(=O)[nH]c(N)nc32)C(=O)Cn2cc3cc(-c4c(OCCN)cccc4OCCN)[nH]c3nc2=O)C(=O)Cn2cc(C)c(=O)[nH]c2=O)C(=O)Cn2cnc3c(=O)[nH]c(N)nc32)C(=O)Cn2ccc(N)nc2=O)CC(=O)NCCN(CC(N)=O)C(=O)Cn2cnc3c(=O)[nH]c(N)nc32)c(=O)[nH]c1=O`, for which the figures for the IC50 in assay [1] and in assay [2] were 710 nM and 1860 nM, respectively.

For `Cc1cn(CC(=O)N(CCNC(=O)CN(CCNC(=O)CN(CCNC(=O)CN(CCNC(=O)CN(CCNC(=O)CN(CCNC(=O)CN(CCNC(=O)CN(CCNC(=O)CN(CCNC(=O)CN(CCNC(=O)CN(CCNC(=O)CN(CCN)C(=O)Cn2cnc3c(=O)[nH]c(N)nc32)C(=O)Cn2cc3cc(-c4c(OCCN)cccc4OCCN)[nH]c3nc2=O)C(=O)Cn2cc(C)c(=O)[nH]c2=O)C(=O)Cn2cnc3c(=O)[nH]c(N)nc32)C(=O)Cn2ccc(N)nc2=O)C(=O)Cn2cc(C)c(=O)[nH]c2=O)C(=O)Cn2cnc3c(=O)[nH]c(N)nc32)C(=O)Cn2ccc(N)nc2=O)C(=O)Cn2cc(C)c(=O)[nH]c2=O)C(=O)Cn2cnc3c(=O)[nH]c(N)nc32)C(=O)Cn2ccc(N)nc2=O)CC(=O)NCCN(CC(N)=O)C(=O)Cn2cnc3c(=O)[nH]c(N)nc32)c(=O)[nH]c1=O`, the IC50 in assay [1] was 540 nM; in assay [2], 1680 nM.
